According to ChEMBL document CHEMBL1137100, “Design, synthesis, and antiviral activity of certain 3-substituted 2,5,6-trichloroindole nucleosides” (J Med Chem, 2004):

System: Human alphaherpesvirus 1
Experiment: Inhibitory concentration required against herpes simplex virus type-1 (HSV-1) expressed in BSC-1 cells was determined by ELISA assay
Format: functional, organism-based
Settings: Human alphaherpesvirus 1, BSC-1
How it was run: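 HSV-1 KOS strain. BSC-1 cells, 10 000 per well in MEM(E) with 10% calf serum, incubated overnight at 37 °C, then drug plus virus at 100 pfu/well, quadruplicate wells, 3 days at 37 °C. Detection with HRP-conjugated rabbit anti-HSV-1 antibody and TMB substrate, stopped with H₂SO₄ after 15 min, absorbance at 450 and 570 nm. IC50 by regression vs log10 concentration; acyclovir as positive control.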

| SMILES | IC50 [µM] |
| --- | --- |
| CC(=O)OC[C@H]1OC(n2c(Cl)c(C=O)c3cc(Cl)c(Cl)cc32)[C@H](O)[C@@H]1O (stereo partly drawn) | 20 |
| CC(=O)OC[C@H]1OC(n2c(Br)c(C=O)c3cc(Cl)c(Cl)cc32)[C@H](O)[C@@H]1O (stereo partly drawn) | 15 |
| OC[C@H]1O[C@@H](n2c(Br)nc3cc(Cl)c(Cl)cc32)C(O)[C@@H]1O (single isomer, unassigned) | 130 |
| OC[C@H]1OC(n2c(Cl)c(Cl)c3cc(Cl)c(Cl)cc32)C(O)[C@@H]1O (single isomer, unassigned) | 45 |
| O=Cc1c(Br)n(C2O[C@H](CO)[C@@H](O)C2O)c2cc(Cl)c(Cl)cc12 (single isomer, unassigned) | 20 |
| N#Cc1c(Cl)n(C2O[C@H](CO)[C@@H](O)C2O)c2cc(Cl)c(Cl)cc12 (single isomer, unassigned) | 15 |
| CCC(=O)c1c(Cl)n(C2O[C@H](CO)[C@@H](O)C2O)c2cc(Cl)c(Cl)cc12 (single isomer, unassigned) | 20 |
| O=C(c1c(Cl)n(C2O[C@H](CO)[C@@H](O)C2O)c2cc(Cl)c(Cl)cc12)C(F)(F)F (single isomer, unassigned) | 15 |
| CC(=O)OC[C@H]1OC(n2c(Cl)c(C#N)c3cc(Cl)c(Cl)cc32)C(O)[C@@H]1O (single isomer, unassigned) | 50 |
| OC[C@H]1OC(n2c(Cl)c(-c3ccsc3)c3cc(Cl)c(Cl)cc32)C(O)[C@@H]1O (single isomer, unassigned) | 45 |
| O=CCc1c(Cl)n(C2O[C@H](CO)[C@@H](O)C2O)c2cc(Cl)c(Cl)cc12 (single isomer, unassigned) | > 100 |

System: not listed separately
Experiment: Cytotoxicity against KB cells was determined by crystal violet staining and spectrophotometric quantitation of dye eluted from stained cells
Format: functional, cell-based
Settings: not given
How it was run: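 KB cells seeded at 3000–5000 per well, incubated overnight at 37 °C, then exposed to compound at six to eight concentrations for 48 h at 37 °C in CO₂ (two population doublings). Fixed with 95% ethanol, stained with 0.1% crystal violet, dye eluted with acidified ethanol, read at 570 nm. IC50 by linear regression of % inhibition vs log10 concentration.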

| SMILES | IC50 [µM] |
| --- | --- |
| CC(=O)OC[C@H]1OC(n2c(Cl)c(C=O)c3cc(Cl)c(Cl)cc32)[C@H](O)[C@@H]1O (stereo partly drawn) | 35 |
| CC(=O)OC[C@H]1OC(n2c(Br)c(C=O)c3cc(Cl)c(Cl)cc32)[C@H](O)[C@@H]1O (stereo partly drawn) | 40 |
| OC[C@H]1O[C@@H](n2c(Br)nc3cc(Cl)c(Cl)cc32)C(O)[C@@H]1O (single isomer, unassigned) | > 100 |
| OC[C@H]1OC(n2c(Cl)c(Cl)c3cc(Cl)c(Cl)cc32)C(O)[C@@H]1O (single isomer, unassigned) | 80 |
| O=Cc1c(Br)n(C2O[C@H](CO)[C@@H](O)C2O)c2cc(Cl)c(Cl)cc12 (single isomer, unassigned) | 50 |
| N#Cc1c(Cl)n(C2O[C@H](CO)[C@@H](O)C2O)c2cc(Cl)c(Cl)cc12 (single isomer, unassigned) | 65 |
| CCC(=O)c1c(Cl)n(C2O[C@H](CO)[C@@H](O)C2O)c2cc(Cl)c(Cl)cc12 (single isomer, unassigned) | 100 |
| O=C(c1c(Cl)n(C2O[C@H](CO)[C@@H](O)C2O)c2cc(Cl)c(Cl)cc12)C(F)(F)F (single isomer, unassigned) | 20 |
| CC(=O)OC[C@H]1OC(n2c(Cl)c(C#N)c3cc(Cl)c(Cl)cc32)C(O)[C@@H]1O (single isomer, unassigned) | 70 |
| OC[C@H]1OC(n2c(Cl)c(-c3ccsc3)c3cc(Cl)c(Cl)cc32)C(O)[C@@H]1O (single isomer, unassigned) | 60 |
| O=CCc1c(Cl)n(C2O[C@H](CO)[C@@H](O)C2O)c2cc(Cl)c(Cl)cc12 (single isomer, unassigned) | 70 |

System: Human betaherpesvirus 5
Experiment: Inhibitory concentration required against human cytomegalovirus (HCMV) expressed in HFF cells was determined by plaque reduction assay
Format: functional, organism-based
Settings: Human betaherpesvirus 5, HFF
How it was run: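 HCMV Towne strain, isolate P₀. HFF monolayers infected with about 100 pfu per cm²; after adsorption, compound (diluted from 10 mg/mL DMSO stock) added at four to eight concentrations in duplicate wells. Incubated 7–10 days at 37 °C, fixed and stained with crystal violet, plaques counted microscopically. IC50 from regression of % plaque reduction vs log10 concentration; ganciclovir as positive control.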

| SMILES | IC50 [µM] |
| --- | --- |
| CC(=O)OC[C@H]1OC(n2c(Cl)c(C=O)c3cc(Cl)c(Cl)cc32)[C@H](O)[C@@H]1O (stereo partly drawn) | < 0.1 |
| CC(=O)OC[C@H]1OC(n2c(Br)c(C=O)c3cc(Cl)c(Cl)cc32)[C@H](O)[C@@H]1O (stereo partly drawn) | 0.32 |
| OC[C@H]1O[C@@H](n2c(Br)nc3cc(Cl)c(Cl)cc32)C(O)[C@@H]1O (single isomer, unassigned) | 0.7 |
| OC[C@H]1OC(n2c(Cl)c(Cl)c3cc(Cl)c(Cl)cc32)C(O)[C@@H]1O (single isomer, unassigned) | 38 |
| O=Cc1c(Br)n(C2O[C@H](CO)[C@@H](O)C2O)c2cc(Cl)c(Cl)cc12 (single isomer, unassigned) | 0.32 |
| N#Cc1c(Cl)n(C2O[C@H](CO)[C@@H](O)C2O)c2cc(Cl)c(Cl)cc12 (single isomer, unassigned) | 0.55 |
| CCC(=O)c1c(Cl)n(C2O[C@H](CO)[C@@H](O)C2O)c2cc(Cl)c(Cl)cc12 (single isomer, unassigned) | 2.5 |
| O=C(c1c(Cl)n(C2O[C@H](CO)[C@@H](O)C2O)c2cc(Cl)c(Cl)cc12)C(F)(F)F (single isomer, unassigned) | 6.2 |
| CC(=O)OC[C@H]1OC(n2c(Cl)c(C#N)c3cc(Cl)c(Cl)cc32)C(O)[C@@H]1O (single isomer, unassigned) | 2.5 |
| OC[C@H]1OC(n2c(Cl)c(-c3ccsc3)c3cc(Cl)c(Cl)cc32)C(O)[C@@H]1O (single isomer, unassigned) | 31 |
| O=CCc1c(Cl)n(C2O[C@H](CO)[C@@H](O)C2O)c2cc(Cl)c(Cl)cc12 (single isomer, unassigned) | 4 |

System: HFF
Experiment: Cytotoxicity produced in stationary HFF cells was determined by microscopic inspection of uninfected cells
Format: functional, cell-based
Settings: Homo sapiens
How it was run: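 Uninfected stationary HFF cells inspected microscopically for cytotoxicity, scored at the time of HCMV plaque enumeration (7–10 days at 37 °C), duplicate wells. Compounds from 10 mg/mL DMSO stocks diluted in growth medium. IC50 from linear regression of % inhibition vs log10 concentration.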

| SMILES | IC50 [µM] |
| --- | --- |
| CC(=O)OC[C@H]1OC(n2c(Cl)c(C=O)c3cc(Cl)c(Cl)cc32)[C@H](O)[C@@H]1O (stereo partly drawn) | 32 |
| CC(=O)OC[C@H]1OC(n2c(Br)c(C=O)c3cc(Cl)c(Cl)cc32)[C@H](O)[C@@H]1O (stereo partly drawn) | 32 |
| OC[C@H]1OC(n2c(Cl)c(Cl)c3cc(Cl)c(Cl)cc32)C(O)[C@@H]1O (single isomer, unassigned) | 32 |
| O=Cc1c(Br)n(C2O[C@H](CO)[C@@H](O)C2O)c2cc(Cl)c(Cl)cc12 (single isomer, unassigned) | 32 |
| N#Cc1c(Cl)n(C2O[C@H](CO)[C@@H](O)C2O)c2cc(Cl)c(Cl)cc12 (single isomer, unassigned) | 32 |
| CCC(=O)c1c(Cl)n(C2O[C@H](CO)[C@@H](O)C2O)c2cc(Cl)c(Cl)cc12 (single isomer, unassigned) | > 100 |
| O=C(c1c(Cl)n(C2O[C@H](CO)[C@@H](O)C2O)c2cc(Cl)c(Cl)cc12)C(F)(F)F (single isomer, unassigned) | 32 |
| CC(=O)OC[C@H]1OC(n2c(Cl)c(C#N)c3cc(Cl)c(Cl)cc32)C(O)[C@@H]1O (single isomer, unassigned) | 32 |
| OC[C@H]1OC(n2c(Cl)c(-c3ccsc3)c3cc(Cl)c(Cl)cc32)C(O)[C@@H]1O (single isomer, unassigned) | > 100 |
| O=CCc1c(Cl)n(C2O[C@H](CO)[C@@H](O)C2O)c2cc(Cl)c(Cl)cc12 (single isomer, unassigned) | > 100 |
